T cruzi inh: inhibitors of intracellular T. cruzi growth, primary screen, luminescence, NIH3T3 host cells; T. cruzi beta-gal in NIH3T3, 90 h; inhibition, % (no concentration beside the values); 1.4% of 300,000 active;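 active = mean inhibition across valid replicates above about 55%, limit read from the data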;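 note: signal also drops with host cell toxicity which is not excluded here; higher percent means less beta-gal luminescence so fewer parasites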
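compound dosing = single 50 nL compound addition per well in DMSO | material = NIH/3T3 host cells with β-galactosidase reporter T. cruzi | input = 5,000 host fibroblasts per well | timing = ≥90 h infection period, 3 h prior cell attachment | read-out basis = percent inhibition of parasite-derived β-gal signal | detection = GalScreen β-gal luminescence, detergent lysis, 60 min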
Mdm2 MdmX PPI: inhibitors of human Mdm2-MdmX association, primary screen, cell-based, luminescence, split luciferase, SaOS-2, uHTS | SaOS-2 split-luciferase Mdm2/MdmX complementation | inhibition, % at 8 µM | 3% of 330,000 active;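 active = inhibition of at least 50% at 8 µM in the primary screen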
CSC inhib: cancer stem cell viability inhibitors, primary screen, luminescence. cancer stem cell-like cells viability. inhibition, % at 7.5 µM. 1.1% of 300,000 active. AID 2717, 2010; in the data active = inhibition above about 75%; tested in HMLE shEcad cells
UPR XBP1 act: activators of adaptive XBP1 UPR arm, primary screen, cell-based, CHO-XBP1 luciferase reporter, luminescence, uHTS. IRE1-XBP1 UPR activation; percent of tunicamycin response, DMSO as zero. activation, % at 20 µM. 0.33% of 330,000 active. AID 463104, 2010;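 active = versus positive control, 20 µM dose yields 30% or more activation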
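Material: CHO-XBP1 cells stably carrying IRE1-XBP1-driven luciferase reporter | Medium: F12 with 10% serum | Compound dosing: 20 µM single concentration, DMSO 1% | Incubation: Overnight seeding at 37 °C, 6 h compound treatment at 37 °C | Detection: Steady-Glo luminescence read | Read-out basis: % activation of reporter signal versus tunicamycin and DMSO controls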
UPR CHOP act: activators of apoptotic CHOP UPR arm, primary screen, cell-based, CHO-CHOP luciferase reporter, luminescence, uHTS; UPR activation; percent of tunicamycin response over DMSO baseline; 0.34% of 330,000 active; activation, % at 10 µM; AID 449763, 2010;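 active = at 10 µM dose, activation of 40% or more, normalized to positive control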
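Dosing – one dose, 10 µM in 0.5% DMSO · System – CHO-CHOP cells, stable luciferase reporter of PERK-eIF2a-CHOP signalling · Input – 500 cells/well · Control set – tunicamycin 10 µg/mL final as positive, DMSO-only wells as negative · Timing – 6 h compound treatment, 37 °C · Measure – % activation vs tunicamycin · Technique – luminescence read with Steady-Glo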
Beta cell apopt: inhibitors of cytokine-induced beta cell apoptosis, primary screen, luminescence; INS-1E cytokine-induced death, ATP luminescence, 48 h; percent of positive-control rescue, neutral wells zero; protection from apoptosis, % (test concentration not listed); 0.8% of 300,000 active;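 active = Every replicate reaches about 75%, or at least half do and their mean reaches it too, limit read from the data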;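 note: higher means more ATP so stronger rescue from cytokine killing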
Of the large screens only hits and unclear results are named; the others gave an inactive call. Sampled rows, rich in hits. Any-hit rate of the full collection: about 5%.

Cc1cccc(NC(=O)NNC(=O)c2cc(-c3ccccc3Cl)nc3ccccc23)c1	none (no result: T cruzi inh)
Cc1cc(C)cc(N(CCC#N)C(=O)COC(=O)Cn2[nH]c(=O)c3ccccc3c2=O)c1	none (no result: T cruzi inh)
CN(C)S(=O)(=O)c1ccc(NC(=O)C2CC(=O)N(Cc3ccccc3Cl)C2)cc1 (centres undefined)	none
COc1ccc(N2Nc3n[nH]c(N)c3N2)cc1	none
O=C(c1cc2sccc2n1Cc1ccc(F)cc1)N1CCN(c2nc3ccccc3s2)CC1	Beta cell apopt 100.3
CC(C)c1ccccc1NC(=O)CCc1nc2ccccc2s1	none
Nc1nc2n[nH]nc2c(=O)[nH]1	T cruzi inh 68
Cc1cccc(C(=O)NCC(=O)N2CCC2)c1	none (no result: T cruzi inh, CSC inhib)
O=C(Nc1nc(-c2ccc(F)cc2)cs1)C1CCN(C(=O)c2ccc(F)cc2)CC1	T cruzi inh 55.0
O=C(COC(=O)c1ccc(O)cc1)NCC1COc2ccccc2O1 (centres undefined)	none (no result: T cruzi inh, CSC inhib)
O=C(Cc1ccccc1)NNS(=O)(=O)c1ccc(F)cc1	none
COc1ccc(C2NCCc3c2[nH]c2ccccc32)cc1CSc1nc2ccccc2s1 (centres undefined)	CSC inhib 116 (no result: Mdm2 MdmX PPI, UPR XBP1 act, UPR CHOP act)
COc1ccc(-c2cn3cc(C(F)(F)F)cc(Cl)c3n2)cc1	CSC inhib 127.2
Cc1ccc(/C=C/C(=O)Nc2ccc(Oc3ccccc3)cc2)o1	CSC inhib 88 (no result: Mdm2 MdmX PPI, UPR XBP1 act, UPR CHOP act)
COc1cc(NC(=O)c2cc(C)on2)cc(C(=O)Nc2cccc(C(F)(F)F)c2)c1	CSC inhib 87.7
Cc1cccc(CCN(C(=O)Cc2cccs2)C(C(=O)NC2CCCCC2)c2cccnc2)c1 (centres undefined)	none
COc1ccccc1N(CC(=O)Nc1cccc(C(F)(F)F)c1)S(C)(=O)=O	none (no result: Beta cell apopt)
Cc1ccc2nc(N(CCCN(C)C)C(=O)c3ccc(S(=O)(=O)N4CCCCCC4)cc3)sc2c1	T cruzi inh 60.1
COc1ccccc1CN1CC(C(=O)NCCN(C)CCc2ccccc2)CCC1=O (centres undefined)	T cruzi inh 60
CCN(CC)CCn1c(SCC(=O)NCCC2=CCCCC2)nc2c(sc3ccccc32)c1=O	T cruzi inh 60
CNCCNC[C@H](Cc1cccc2ccccc12)NCCc1ccccc1	none (no result: T cruzi inh)
CCOC(=O)c1cnc(-n2nc(C)cc2C)nc1NNc1ncc(-c2ccccc2)cn1	Beta cell apopt 96.4
CCN(C(=O)COC(=O)CCCOc1ccccc1)c1c(N)n(Cc2ccccc2)c(=O)[nH]c1=O	none (no result: T cruzi inh)
Cc1ccccc1C(=O)NCC(=O)OC(C)C(=O)NC(C)CCc1ccccc1 (centres undefined)	none (no result: T cruzi inh, CSC inhib)
N#C/C(=C(/O)c1ccc(Br)s1)c1nc2ccccc2[nH]1	none
Cn1c(SCC(=O)N/N=C/c2ccc([N+](=O)[O-])s2)nnc1-c1ccc(Cl)cc1	Beta cell apopt 89
Cn1c(C(=O)OC(C(=O)NC2CCCC2)c2cccnc2)cc2sccc21 (centres undefined)	T cruzi inh 65.0 (no result: CSC inhib, Beta cell apopt)
Cc1ccc(C(=O)CSc2nc(-c3ccccc3)ccc2C#N)cc1	T cruzi inh inconclusive, CSC inhib 84
O=C(NCCc1cn2ccccc2n1)c1cc(COc2ccc3ncccc3c2)on1	Beta cell apopt 104
O=C(Nc1ccc(Cn2cccn2)cc1)c1ccc(COc2cccc(Br)c2)cc1	CSC inhib 99.5
CN(C(=O)CN1C(=O)c2cccc(N)c2C1=O)C1CCCCC1	none (no result: T cruzi inh)
CC(=O)NN1C(=O)c2ccc3c4c(ccc(c24)C1=O)C(=O)N(NC(C)=O)C3=O	Beta cell apopt 108
COc1cccc(OC)c1C(=O)NC(C)C12CC3CC(CC(C3)C1)C2 (centres undefined)	none
CCCCNC(=S)N=Nc1c(O)n(Cc2ccccc2)c2ccccc12	CSC inhib 80.1
Cc1ccc(S(=O)(=O)N2CCN(C(=O)CN3CCOCC3)C2c2ccccc2)cc1 (centres undefined)	none
O=C(N/N=C/c1ccc([N+](=O)[O-])s1)c1ccncc1	T cruzi inh 56
